Data set [1] concerns Trypanosoma brucei brucei. As to the kind of experiment: Antitrypanosomal activity against Trypanosoma brucei brucei 221 after 48 hrs by Cell Titre Glo assay. Type of data set: functional, organism-based. The note with it: Trypanosoma brucei, 221, 48 h. An outline of the steps: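 Bloodstream-form parasites grown in HMI-9 with 10% heat-inactivated FBS, 10% Serum Plus and penicillin/streptomycin at 37 °C, 5% CO₂, to 1 × 10⁶ cells/mL. Diluted to 1 × 10⁴ cells/mL, then dosed with a DMSO dilution series by pin transfer. Incubated 48 h at 37 °C, 5% CO₂. Viability read by CellTiter-Glo luminescence. EC₅₀ from a variable-slope sigmoidal fit. Mean of six replicates, errors as 95% CI.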

For data set [2], the system named is Trypanosoma brucei gambiense. The data set is described as follows: Antitrypanosomal activity against Trypanosoma brucei gambiense STIB930 after 70 hrs by Alamar Blue assay. The format is functional, organism-based. The following applies: STIB930, 70 h. Put shortly: (§1)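 T. b. gambiense strains were grown in HMI-9 with 15% heat-inactivated FBS and 5% human serum. 10000 trypanosomes per well were seeded into serial drug dilutions and held 70 h at 37 °C in humidified 5% CO2. Resazurin was then added for a further 4–6 h, and fluorescence was read (ex 536/em 588 nm). IC50 was taken by linear regression from sigmoidal dose-inhibition curves.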

The subject of data set [3] is HepG2. The data set is described as follows: Cytotoxicity against human HepG2 cells after 72 hrs by Cell Titre Glo assay. The note with it: HepG2, 72 h. Type of data set: cell-based. An outline of the steps: (§2)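 Human cells grown to 80% confluence were plated in 384-well format and received compound dilutions by pin tool. After 72 h at 37 °C in 5% CO2, viability was measured by CellTiter-Glo luminescence.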

The subject of data set [4] is BJ. The data set is described as follows: Cytotoxicity against human BJ cells after 72 hrs by Cell Titre Glo assay. The format is cell-based. Put shortly:
as §2

Data set [5] is described as follows: Permeability of the compound at pH 7.4 by PAMPA. Type of data set: ADME. The note with it: for Papp: PAMPA, read-out: permeability. Put shortly: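 Compound (10 mM DMSO stock) was diluted in system solution buffer pH 7.4 and placed in the donor chamber of a PAMPA sandwich whose membrane was coated with GIT lipid. Acceptor buffer filled the acceptor chamber, and the assembly was stirred for 30 min. Donor and acceptor UV spectra (250–500 nm) were compared with a reference to give the permeability coefficient. Run in triplicate.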

Data set [6] in a line: Kinetic solubility of the compound in PBS buffer at pH 7.4 after 18 hrs by UV spectrophotometric analysis. The format is physicochemical. The following applies: for Kinetic_solubility: buffer, pH 7.4, 18 h, BLD = below limit of detection; for solubility kinetic at 18 h: PBS buffer, pH 7.4, read-out: Kinetic_solubility. An outline of the steps:
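Compound from a 10 mM stock was added to PBS pH 7.4 and left 18 h at room temperature. The suspension was filtered, and the filtrate was mixed 1:1 with 1-propanol. Solubility was derived from UV spectrum AUC (250–500 nm) relative to a 1-propanol/PBS reference. Run in triplicate.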

The test system of data set [7] is Trypanosoma brucei rhodesiense. The data set is described as follows: Antitrypanosomal activity against bloodstream forms of wild type Trypanosoma brucei rhodesiense STIB900 after 70 hrs by Alamar Blue assay. Type of data set: functional, organism-based. The note with it: STIB900, 70 h. An outline of the steps:
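T. b. rhodesiense STIB 900 was cultured in MEM with Earle's salts and Baltz supplements (0.2 mM 2-mercaptoethanol, 1 mM Na-pyruvate, 0.5 mM hypoxanthine, 15% heat-inactivated horse serum). 2000 bloodstream forms per well were exposed to serial drug dilutions for 70 h at 37 °C in humidified 5% CO2. Resazurin followed for 2–4 h, read by fluorescence (ex 536/em 588 nm). IC50 came from sigmoidal curves by linear regression.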

Data set [8] can be described thus: Half life in mouse liver microsomes. The format is ADME, Microsome. An outline of the steps: (§3)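 Liver microsomes (human: pooled from 200 mixed-gender donors; mouse: female […]) were diluted in 0.1 M potassium phosphate, pH 7.4, with EDTA, then spiked from a 2 mM DMSO/acetonitrile compound stock. Reactions were started with cofactor solutions A+B and kept at 37 °C with shaking. Samples at 0, 0.5, 1, 2 and 4 h were quenched with cold methanol containing 10 μM warfarin and analysed by UPLC-MS (SIR). k = −2.303 × slope of log peak-area ratio versus time; t1/2 = 0.693/k.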

The subject of data set [9] is Raji. The data set is described as follows: Cytotoxicity against human Raji cells after 72 hrs by Cell Titre Glo assay. The format is cell-based. An outline of the steps: as §2
The subject of data set [10] is HEK293. As to the kind of experiment: Cytotoxicity against HEK293 cells after 72 hrs by Cell Titre Glo assay. The format is cell-based. The following applies: Homo sapiens, HEK293, 72 h. Put shortly: as §2
The nature of data set [11]: Half life in human liver microsomes. The format is ADME, Microsome. Put shortly:
as §3

Data set [12] has as its system Trypanosoma brucei gambiense. As to the kind of experiment: Antitrypanosomal activity against Trypanosoma brucei gambiense KO48 after 70 hrs by Alamar Blue assay. The format is functional, organism-based. The following applies: KO48, 70 h. Put shortly: as §1
The subject of data set [13] is Trypanosoma brucei brucei. As to the kind of experiment: Antitrypanosomal activity against blood stream stage of Trypanosoma brucei brucei after 48 hrs by Cell Titre Glo assay. The format is functional, organism-based. An outline of the steps:
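Culture-adapted parasites were grown in HMI-9 with 10% heat-inactivated FBS, 10% Serum Plus and penicillin/streptomycin to 1 × 10⁶ cells/mL, then diluted to 1 × 10⁴ cells/mL. DMSO dilution series were pin-transferred and plates held 48 h at 37 °C in 5% CO2. After 30 min at room temperature, CellTiter-Glo was added and luminescence read after 8 min.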

For data set [14], the system named is Trypanosoma brucei gambiense. The data set is described as follows: Antitrypanosomal activity against Trypanosoma brucei gambiense DAL 898R after 70 hrs by Alamar Blue assay. Type of data set: functional, organism-based. Put shortly: as §1
Data set [15] is described as follows: Permeability of the compound at pH 3.0 by PAMPA. The following applies: read-out: permeability. Type of data set: ADME.
Data set [16] in a line: Kinetic solubility of the compound in PBS buffer at pH 3.0 after 18 hrs by UV spectrophotometric analysis. Type of data set: physicochemical. The following applies: read-out: Kinetic_solubility.

Values after ≈ are worked out from the molar mass of the structure shown. Some results are limits rather than exact numbers.

With `COc1ccc(-c2nc3ccccc3s2)cc1NC(=O)c1cc([N+](=O)[O-])ccc1Cl`, the EC50 in [1] is 120 nM; in data set [2], 63 nM; in data set [3], greater than 25000 nM; in data set [4], greater than 25000 nM; in data set [7], 73 nM; in data set [9] it was greater than 25000 nM. Also, the EC50 in [10] is greater than 25000 nM. In addition, the permeability entry in data set [5] (pampa, BLD = below limit of detection) was “BLD”. Also, in [6], the Kinetic_solubility entry is given as “BLD”. Further, the half-life in data set [8] is greater than 4 h; in [11], 3.7 h.

Consider `O=C(Nc1cccc(-c2nc3ccccc3o2)c1)c1cc([N+](=O)[O-])ccc1Cl`, for which the EC50 is 460 nM in data set [12]; 480 nM in data set [1]; 210 nM in [2]; greater than 25000 nM in data set [3]; greater than 25000 nM in data set [4]; 370 nM in data set [7]. In addition, the concentration for a half-maximal effect (EC50) in data set [9] is greater than 25000 nM; in data set [10], greater than 25000 nM; in data set [13], 290 nM; in data set [14], 620 nM. In addition, the Papp in [5] was determined as 45 ×10⁻⁶ cm/s. Besides, in data set [6], the solubility kinetic at 18 h was determined as 0.47 µM (≈ 0.185 µg/mL).

Consider `Cc1ccc(-c2nc3ccccc3s2)cc1NC(=O)c1cc([N+](=O)[O-])ccc1Cl`, for which the EC50 in [1] was 6 nM; in data set [2], 36 nM; in data set [3], greater than 14000 nM; in data set [4], greater than 14000 nM; in data set [7] it was 13 nM; in data set [9], greater than 14000 nM. This compound also registered an EC50 in data set [10] greater than 14000 nM. In data set [5], the Papp amounted to 41 ×10⁻⁶ cm/s. The Kinetic_solubility entry in data set [6] is “BLD”. Further, the half-life in data set [8] and in data set [11] was greater than 4 h in each case.

As to `O=C(Nc1cccc(-c2nc3ccccc3s2)c1)c1cc([N+](=O)[O-])c(N2CCOCC2)cc1Cl`, the Papp in data set [15] stood at 106 ×10⁻⁶ cm/s; in data set [5], 18 ×10⁻⁶ cm/s. The EC50 was 220 nM in data set [1]; greater than 25000 nM in data set [3]; greater than 25000 nM in data set [4]; greater than 25000 nM in data set [9]; greater than 25000 nM in data set [10]. For the same compound, the solubility kinetic at 18 h in [16] came out at 0.07 µM (≈ 0.0346 µg/mL); in data set [6], 0.37 µM (≈ 0.183 µg/mL).

`O=C(Nc1ccc(Cl)c(C(F)(F)F)c1)c1cc([N+](=O)[O-])ccc1Cl`: the concentration giving a half-maximal response (EC50) was 1300 nM in data set [12]; 1100 nM in data set [1]; 820 nM in [2]; greater than 27000 nM in data set [3]; greater than 27000 nM in [4]; 1800 nM in [7]. For the same compound, the values for the EC50 in [9], in data set [10] and in [14] were greater than 27000 nM, greater than 27000 nM and 1600 nM, respectively. Besides, the Papp in [5] was determined as 8 ×10⁻⁶ cm/s. Also, the solubility kinetic at 18 h in [6] is 0.58 µM (≈ 0.22 µg/mL).

With `O=C(Nc1nc(-c2ccc(F)c(F)c2)cs1)c1cc([N+](=O)[O-])ccc1Cl`, the EC50 was 630 nM in [12]; 2500 nM in [1]; 560 nM in data set [2]; greater than 27000 nM in data set [3]; greater than 27000 nM in data set [4]; 1500 nM in data set [7]. For the same compound, the figures for the EC50 in [9], in [10] and in data set [14] were 13000 nM, 8300 nM and 1600 nM, respectively. Further, the Papp in data set [5] came out at 37 ×10⁻⁶ cm/s. Moreover, the Kinetic_solubility result in data set [6] is “BLD”.

Consider `O=C(Nc1ccc2oc(-c3ccc(F)cc3)nc2c1)c1cc([N+](=O)[O-])ccc1Cl`, for which the EC50 in data set [12] came out at 2600 nM; in data set [1], 6000 nM; in data set [2] it was 420 nM; in [7], 3800 nM; in data set [13] it was 640 nM; in data set [14] it was 4400 nM.

Regarding `O=C(Nc1ccc(F)c(-c2nc3ccccc3s2)c1)c1cc([N+](=O)[O-])c(N2CCNCC2)cc1Cl`, the EC50 is 58 nM in data set [1]; 170 nM in data set [2]; greater than 25000 nM in data set [3]; greater than 25000 nM in data set [4]; 140 nM in [7]; greater than 25000 nM in [9]. Moreover, the 50% effective concentration (EC50) in data set [10] is greater than 25000 nM. The half-life in data set [8] and in [11] was greater than 4 h each time.
